Experimental data taken from ChEMBL document CHEMBL5030505, “Assessment of NR4A Ligands That Directly Bind and Modulate the Orphan Nuclear Receptor Nurr1” (J Med Chem, 2020).
The source made the active and inactive calls.

Assays:
Type in all cases: cell-based
[1] = molecular target: Nuclear receptor subfamily 4 group A member 2 (Homo sapiens) (UniProt P43354); experiment: Modulation of full length human Nurr1 expressed in SKNBE(2) cells co-transfected with luciferase reporter plasmid harboring NBRE response element assessed as decrease in luciferase activity at 1.56 to 6.25 uM incubated for 18 by luciferase reporter gene assay; conditions: SKNBE2, filed as modulator, dose 1.56-6.25 µM, time 18.0 hrs
Sequence of Nuclear receptor subfamily 4 group A member 2 (Homo sapiens) (P43354 whole entry, the tested form may be a part): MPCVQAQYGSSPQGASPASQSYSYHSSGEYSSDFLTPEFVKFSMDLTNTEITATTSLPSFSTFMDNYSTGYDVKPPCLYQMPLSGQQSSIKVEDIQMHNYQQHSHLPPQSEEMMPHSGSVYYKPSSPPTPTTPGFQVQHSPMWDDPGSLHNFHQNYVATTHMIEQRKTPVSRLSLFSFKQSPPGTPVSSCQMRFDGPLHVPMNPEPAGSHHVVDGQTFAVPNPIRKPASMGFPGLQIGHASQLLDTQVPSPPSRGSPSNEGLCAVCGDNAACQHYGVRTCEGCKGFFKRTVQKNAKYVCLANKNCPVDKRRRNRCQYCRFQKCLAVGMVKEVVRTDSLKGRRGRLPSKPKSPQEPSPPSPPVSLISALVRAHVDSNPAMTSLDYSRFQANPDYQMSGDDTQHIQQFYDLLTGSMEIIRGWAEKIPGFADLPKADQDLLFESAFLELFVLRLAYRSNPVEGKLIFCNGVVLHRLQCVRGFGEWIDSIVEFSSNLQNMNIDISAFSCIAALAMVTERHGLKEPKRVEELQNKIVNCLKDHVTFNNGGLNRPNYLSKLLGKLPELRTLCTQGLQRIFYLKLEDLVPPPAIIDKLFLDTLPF
Outline: (§1)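 Cells transfected (Lipofectamine 2000, 18 h) with full-length Nurr1 expression plasmid (2 μg) and 3xNBRE- or 3xNurRE-luciferase reporter (6 μg), no internal control normalisation; replated 10,000 cells/well, 4 h; ligand or vehicle in quadruplicate for 18 h; Britelite Plus luminescence as fold change over vehicle. Mean ± s.e.m. (n=4); one-way ANOVA versus vehicle.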

[2] = molecular target: Nuclear receptor subfamily 4 group A member 2 (Homo sapiens) (UniProt P43354); experiment: Modulation of full length human Nurr1 expressed in SKNBE(2) cells co-transfected with RXRalpha and luciferase reporter plasmid harboring NBRE response element assessed as decrease in luciferase activity at 1.56 to 6.25 uM incubated for 18 by luciferase reporter gene assay; conditions: SKNBE2, filed as modulator, dose 1.56-6.25 µM, time 18.0 hrs
[3] = molecular target: Nuclear receptor subfamily 4 group A member 2 (Homo sapiens) (UniProt P43354); experiment: Modulation of full length human Nurr1 expressed in PC12 cells co-transfected with luciferase reporter plasmid harboring NurRE response element assessed as decrease in luciferase activity at 1.56 to 6.25 uM incubated for 18 by luciferase reporter gene assay; conditions: PC-12, filed as modulator, dose 1.56-6.25 µM, time 18.0 hrs; outline: as §1
SKNBE2 = experiment: Modulation of Gal4-fused VP16 expressed in SKNBE(2) cells co-transfected with UAS repoter gene assessed as decrease in luciferase activity at 1.56 to 6.25 uM incubated for 18 hrs by luciferase reporter gene assay; conditions: Human alphaherpesvirus 2, filed as modulator, dose 1.56-6.25 µM
Outline: (§2)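 Constitutive control: cells transfected (Lipofectamine 2000) with Gal4-VP16 expression plasmid (2 μg) plus 5xUAS-luciferase reporter (2 μg), 18 h; replated 10,000 cells/well, 4 h; ligand or vehicle in quadruplicate for 18 h; luciferase read by Britelite Plus; signal as fold change over vehicle-treated cells. Mean ± s.e.m. (n=4); one-way ANOVA versus vehicle.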

[4] = molecular target: Nuclear receptor subfamily 4 group A member 2 (Homo sapiens) (UniProt P43354); experiment: Modulation of full length human Nurr1 expressed in PC12 cells co-transfected with RXRalpha and luciferase reporter plasmid harboring NBRE response element assessed as increase in luciferase activity at 1.56 to 6.25 uM incubated for 18 by luciferase reporter gene assay; conditions: PC-12, filed as modulator, dose 1.56-6.25 µM, time 18.0 hrs
[5] = molecular target: Nuclear receptor subfamily 4 group A member 2 (Homo sapiens) (UniProt P43354); experiment: Modulation of full length human Nurr1 expressed in SKNBE(2) cells co-transfected with luciferase reporter plasmid harboring NBRE response element assessed as increase in luciferase activity at 1.56 to 6.25 uM incubated for 18 by luciferase reporter gene assay; conditions: SKNBE2, filed as modulator, dose 1.56-6.25 µM, time 18.0 hrs; outline: as §1
[6] = molecular target: Nuclear receptor subfamily 4 group A member 2 (Homo sapiens) (UniProt P43354); experiment: Modulation of full length human Nurr1 expressed in HEK293T cells co-transfected with RXRalpha and luciferase reporter plasmid harboring NurRE response element assessed as increase in luciferase activity at 1.56 to 6.25 uM incubated for 18 by luciferase reporter gene assay; conditions: filed as modulator, dose 1.56-6.25 µM, time 18.0 hrs
PC-12 = experiment: Modulation of Gal4-fused VP16 expressed in PC12 cells co-transfected with UAS repoter gene assessed as decrease in luciferase activity at 1.56 to 6.25 uM incubated for 18 hrs by luciferase reporter gene assay; conditions: Human alphaherpesvirus 2, filed as modulator, dose 1.56-6.25 µM; outline: as §2
[7] = molecular target: Nuclear receptor subfamily 4 group A member 2 (Homo sapiens) (UniProt P43354); experiment: Modulation of full length human Nurr1 expressed in PC12 cells co-transfected with RXRalpha and luciferase reporter plasmid harboring NurRE response element assessed as decrease in luciferase activity at 1.56 to 6.25 uM incubated for 18 by luciferase reporter gene assay; conditions: PC-12, filed as modulator, dose 1.56-6.25 µM, time 18.0 hrs

Measured: Activity

CC1=C(O)C(=O)C=C2C1=CC=C1[C@@]2(C)CC[C@@]2(C)[C@@H]3C[C@](C)(C(=O)O)CC[C@]3(C)CC[C@]12C [CELASTROL]
active: all assays above
